From ChEMBL document CHEMBL1629507, “Small molecule inhibitors of hantavirus infection” (Bioorg Med Chem Lett, 2010)
Where a SMILES comes first, the peptide text is derived from it. [ ]: non-standard residue; d: D form. The star is where a group is joined. Phe(4-F) = N[CH](Cc1ccc(F)cc1)C(=O)O; Tos = Cc1ccc(S(=O)(=O)*)cc1

The compounds below were run against Integrin alpha-V/beta-3 (Homo sapiens) (UniProt P05106+P06756) (assay: Inhibition of human alphaVbeta3 receptor expressed in african green monkey Vero E6 cells assessed as inhibition of SNV infection in cells at 1 uM by immunofluorescent assay).
Format: cell-based
Outline: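 Vero E6 cells (10^4/well, duplicate wells) were grown 24 h at 37 °C in MEM with 2.5% FBS. They were pretreated 1 h at 37 °C with small molecules (1 µM) or cyclic peptides (2 mM, in PBS pH 7.4). SNV strain SN77734 (500–1,000 FFU/ml) was then added for 1 h, then washed out. After 24–36 h, cells were fixed and stained with anti-SNV N plus FITC antibody, and foci counted. % inhibition is relative to untreated cells, normalized to ReoPro 80 µg/ml set as 80%; at least 4 replicates.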
Work on `COc1ccc(N2CCN(C(=O)Cc3csc4nc(-c5ccc(F)cc5)cn34)CC2)cc1` yielded an inhibition of 0%. `Cc1cc(C)cc(-n2c(=O)c3sccc3n(CC(=O)N3CCN(c4ccccc4)CC3)c2=O)c1` showed an inhibition of 2.2%. In the case of `O=C(CSc1nc2ccccc2c(=O)n1Cc1ccc2c(c1)OCO2)NCc1ccco1`, the inhibition is reported as 34.2%. For `COc1ccccc1CNC(=O)C(Cc1ccccc1)NS(=O)(=O)c1cccc2cccnc12` (centres undefined), the inhibition was 9.6%. `O=C(NCc1ccco1)C(Cc1ccccc1)NS(=O)(=O)c1ccc2nsnc2c1` (centres undefined) showed an inhibition of 21%. `COc1ccccc1CNC(=O)C1CCCN(c2ncnc3onc(-c4ccc(F)cc4)c23)C1` (centres undefined) was tested, and the inhibition was 16%. For `O=C(Nc1ccccc1)C(Cc1ccccc1)NS(=O)(=O)c1cccc2cccnc12` (centres undefined), the inhibition was 0%. In the case of `O=C(CSc1nc2ccccc2n1S(=O)(=O)c1ccc(Cl)cc1)NCCc1ccccc1`, the inhibition is reported as 13.6%. `O=C(NC(C(=O)N/N=C/c1ccco1)c1nnc(O)c2ccccc12)c1ccccc1` (centres undefined) gave an inhibition of 33%. Work on `COc1ccc(C(CC(=O)NCCN2CCOCC2)NS(=O)(=O)c2ccc(Cl)cc2)cc1` (centres undefined) yielded an inhibition of 0%. `CCN(CCNC(=O)C(Cc1ccccc1)NS(=O)(=O)c1cccc2nsnc12)c1ccccc1` (centres undefined) showed an inhibition of 8%. For `O=C(NCc1ccc(Cl)cc1)C(Cc1ccccc1)NS(=O)(=O)c1cccc2cccnc12` (centres undefined), the inhibition was 9.1%. `Cc1ccc(S(=O)(=O)N2CCN(C(=O)CSc3nnc(C)c(=O)[nH]3)C2c2ccccc2)cc1` (centres undefined) was tested, and the inhibition was 4%. `COc1ccc(Cl)cc1NC(=O)C(Cc1ccccc1)NS(=O)(=O)c1cccc2cccnc12` (centres undefined) was tested, and the inhibition was 8%. In the case of `O=S(=O)(c1cccc2cccnc12)N1CCN(Cc2ccc3c(c2)OCO3)CC1`, the inhibition is reported as 0%. With `Cc1cccc(OCC(=O)N/N=C/c2ccc(OC(=O)/C=C/c3ccco3)cc2)c1` the inhibition was 8%. With `Cc1ccc(S(=O)(=O)NC(Cc2ccccc2)C(=O)NC(CCCNC(=N)N)C(=O)O)cc1` (stereo not drawn) (Tos-Phe-Arg-OH; configuration not given here) the inhibition was 0%. With `COc1ccc(OC)c(CNC(=O)C2CCCN(c3ncnc4onc(-c5ccc(F)cc5)c34)C2)c1` (centres undefined) the inhibition was 28%. `O=C(NCC1COc2ccccc2O1)C(Cc1ccccc1)NS(=O)(=O)c1ccc2nsnc2c1` (centres undefined) gave an inhibition of 20%. `O=C(Nc1ccccc1Cl)C(Cc1ccccc1)NS(=O)(=O)c1cccc2nsnc12` (centres undefined) was tested, and the inhibition was 10%. In the case of `O=C(NCC1CCCO1)C(Cc1ccccc1)NS(=O)(=O)c1cccc2nsnc12` (centres undefined), the inhibition is reported as 2%. `CCC(Sc1nc2ccsc2c(=O)n1Cc1ccc2c(c1)OCO2)C(=O)NCc1ccco1` (centres undefined) showed an inhibition of 41%. With `O=C(NC1CCCc2ccccc21)C(Cc1ccccc1)NS(=O)(=O)c1cccc2nsnc12` (centres undefined) the inhibition was 0%. Compound `O=C(NCc1ccccc1)C(Cc1ccccc1)NS(=O)(=O)c1cccc2nsnc12` (centres undefined) has an inhibition of 3.2%. For `Cc1nnc(SCC(=O)NCCc2cccs2)c2nn(-c3ccccc3)c(C)c12`, the inhibition was 17%. Compound `CCOC(=O)c1sc2nc(SCC(=O)NCc3ccccc3)n(Cc3ccco3)c(=O)c2c1C` has an inhibition of 25.9%. For `COc1ccc(OC)c(NC(=O)C(Cc2ccccc2)NS(=O)(=O)c2cccc3nsnc23)c1` (centres undefined), the inhibition was 6.4%. `COc1ccc([N+](=O)[O-])cc1NC(=O)C(Cc1ccccc1)NS(=O)(=O)c1cccc2nsnc12` (centres undefined) was tested, and the inhibition was 8%. `COc1cccc(CNC(=O)C(Cc2ccccc2)NS(=O)(=O)c2cccc3cccnc23)c1` (centres undefined) was tested, and the inhibition was 0.8%. Work on `O=C(CCNS(=O)(=O)c1cccc2nsnc12)N(CCc1ccccc1)Cc1ccccc1` yielded an inhibition of 0%. For `Cc1cccc(CN2C(=O)c3ccccc3Sc3ccc(C(=O)NCc4ccco4)cc32)c1`, the inhibition was 26%. `O=C(Cn1c(=O)n(Cc2ccc3c(c2)OCO3)c(=O)c2ccccc21)NCCc1ccccc1` gave an inhibition of 25.9%. Compound `COc1ccc(OC)c(CNC(=O)C2CCCN(c3ncnc4onc(C)c34)C2)c1` (centres undefined) has an inhibition of 0%. In the case of `CC1(C)CC(=O)c2cc(C(=O)NCCCN3CCOCC3)c(=O)n(-c3ccc(Cl)cc3)c2C1`, the inhibition is reported as 18%. `CCc1ccccc1NC(=O)C(Cc1ccccc1)NS(=O)(=O)c1cccc2nsnc12` (centres undefined) was tested, and the inhibition was 2%. Compound `O=C(NCCC1=CCCCC1)C(Cc1ccccc1)NS(=O)(=O)c1cccc2cccnc12` (centres undefined) has an inhibition of 19.3%. In the case of `O=C(NCc1ccc2c(c1)OCO2)C(Cc1ccccc1)NS(=O)(=O)c1cccc2nsnc12` (centres undefined), the inhibition is reported as 0%. With `NS(=O)(=O)c1ccc(CCNC(=O)C(Cc2ccccc2)NS(=O)(=O)c2cccc3nsnc23)cc1` (centres undefined) the inhibition was 9.6%. Compound `O=C(N/N=C/c1ccc(Br)s1)c1cc(-c2ccccc2)nc2ccccc12` has an inhibition of 5%. Work on `Cc1ccc(C)c(NC(=O)C(Cc2ccccc2)NS(=O)(=O)c2cccc3cccnc23)c1` (centres undefined) yielded an inhibition of 0%. `CN1CCN(C(=O)C(Cc2ccccc2)NS(=O)(=O)c2cccc3cccnc23)CC1` (centres undefined) gave an inhibition of 0%. `O=C(NC1CCCCCC1)C(Cc1ccccc1)NS(=O)(=O)c1cccc2nsnc12` (centres undefined) gave an inhibition of 0%. Compound `Cc1ccc(S(=O)(=O)NC(Cc2ccc(F)cc2)C(=O)NC(CCCNC(=N)N)C(=O)O)cc1` (centres undefined) (Tos-[Phe(4-F)]-Arg-OH; configuration not given here) has an inhibition of 0%. `Cc1cccc(C)c1NC(=S)N/N=C\c1cn(C)c2ccc(S(=O)(=O)N3CCOCC3)cc12` was tested, and the inhibition was 0%. In the case of `COc1ccc(CNC(=O)c2ccc3c(c2)N(Cc2ccccc2)C(=O)c2ccccc2S3)cc1`, the inhibition is reported as 22%. Work on `Cc1cc(NC(=O)C(Cc2ccccc2)NS(=O)(=O)c2cccc3cccnc23)no1` (centres undefined) yielded an inhibition of 9.6%. For `COc1ccc(CCNC(=O)C(Cc2ccccc2)NS(=O)(=O)c2ccc(Cl)cc2)cc1OC` (centres undefined), the inhibition was 14%. With `O=C(NCCC1=CCCCC1)C(Cc1ccccc1)NS(=O)(=O)c1cccc2nsnc12` (centres undefined) the inhibition was 0%. Compound `O=C(CC(NS(=O)(=O)c1ccc(Cl)cc1)c1ccco1)NCc1cccnc1` (centres undefined) has an inhibition of 9.6%. `O=C(C(Cc1ccccc1)NS(=O)(=O)c1cccc2cccnc12)N1CCC2(CC1)OCCO2` (centres undefined) was tested, and the inhibition was 9%. `O=C(C(Cc1ccccc1)NS(=O)(=O)c1ccc2nsnc2c1)N1CCn2c1nc1ccccc12` (centres undefined) showed an inhibition of 0%. `O=C(NCCc1ccccc1)C(Cc1ccccc1)NS(=O)(=O)c1cccc2nsnc12` (centres undefined) showed an inhibition of 0%. `CCOC(=O)N1CCN(C(=O)C(Cc2ccccc2)NS(=O)(=O)c2ccc3nsnc3c2)CC1` (centres undefined) gave an inhibition of 4%. `Nc1c([S+]([O-])Cc2ccc(Cl)cc2)sc2nc(-c3cccs3)cc(-c3ccccc3)c12` (centres undefined) gave an inhibition of 1%. Compound `COc1ccc(NC(=O)C(Cc2ccccc2)NS(=O)(=O)c2cccc3cccnc23)c(OC)c1` (centres undefined) has an inhibition of 22.5%. With `COc1ccc(CCNC(=O)C(Cc2ccccc2)NS(=O)(=O)c2cccc3nsnc23)cc1OC` (centres undefined) the inhibition was 0%. For `Cc1ccc(S(=O)(=O)NC(CC(=O)NCc2cccnc2)c2ccco2)cc1` (centres undefined), the inhibition was 7%. `O=C(CSc1nc2nccnc2c(=O)n1Cc1ccc2c(c1)OCO2)NCCc1ccccc1` showed an inhibition of 8%. For `O=C(NCc1ccccc1Cl)C(Cc1ccccc1)NS(=O)(=O)c1cccc2nsnc12` (centres undefined), the inhibition was 0%. `O=C(N/N=C1\C(=O)N(CN(Cc2ccccc2)Cc2ccccc2)c2ccccc21)c1cccs1` was tested, and the inhibition was 3.8%. With `O=C(CSc1nc2ccsc2c(=O)n1-c1ccc(Cl)cc1)NCCc1ccc(Cl)cc1` the inhibition was 11.4%. For `O=C(NCc1cccnc1)C(Cc1ccccc1)NS(=O)(=O)c1cccc2nsnc12` (centres undefined), the inhibition was 35%. Work on `CCOC(=O)C(NC(=O)/C(=C/c1ccc(Cl)cc1)NC(=O)c1ccco1)C(C)C` (centres undefined) yielded an inhibition of 0%. `Cc1cccc(NC(=O)C(Cc2ccccc2)NS(=O)(=O)c2cccc3nsnc23)n1` (centres undefined) gave an inhibition of 17.7%. `O=C(NCCc1ccc(Cl)cc1)C1CCCN(c2ncnc3onc(-c4ccc(F)cc4)c23)C1` (centres undefined) gave an inhibition of 14.5%. Compound `COc1ccccc1C1CC(c2c(O)[nH]c(=O)n(CCc3ccccc3)c2=O)=Nc2ccccc2S1` (centres undefined) has an inhibition of 18%. `COc1ccc(/C=C(\NC(=O)c2ccccc2)C(=O)NCCCCCC(=O)O)cc1` was tested, and the inhibition was 8%. `O=C(C(Cc1ccccc1)NS(=O)(=O)c1cccc2cccnc12)N1CCOCC1` (centres undefined) was tested, and the inhibition was 4.5%. Compound `COc1ccc(CCNC(=O)C(Cc2ccccc2)NS(=O)(=O)c2ccc(Br)cc2)cc1OC` (centres undefined) has an inhibition of 14%. In the case of `CCC1CCCCN1CCNC(=O)C(Cc1ccccc1)NS(=O)(=O)c1ccc2nsnc2c1` (centres undefined), the inhibition is reported as 0%. For `COc1cccc(C(CC(=O)NCCCN2CCOCC2)NS(=O)(=O)c2ccc(C)cc2)c1OC` (centres undefined), the inhibition was 0%. Compound `N#Cc1ccccc1OCC(=O)N/N=C/c1cc(Br)ccc1OC(=O)c1ccccc1` has an inhibition of 15%. For `CC1CCN(CCNC(=O)C(Cc2ccccc2)NS(=O)(=O)c2cccc3cccnc23)CC1` (centres undefined), the inhibition was 7%. Compound `O=C(CCCn1c(=O)c2sccc2n(Cc2ccc(F)cc2)c1=O)NCc1ccco1` has an inhibition of 0%. `CCOC(=O)N1CCC(NC(=O)C(Cc2ccccc2)NS(=O)(=O)c2cccc3nsnc23)CC1` (centres undefined) showed an inhibition of 0%. Compound `O=C(NCc1cccc(Cl)c1)C1CCCN(c2ncnc3onc(-c4ccc(F)cc4)c23)C1` (centres undefined) has an inhibition of 6%. In the case of `CCCCN(CC)CCCNC(=O)C1CCCN(c2ncnc3onc(C)c23)C1` (centres undefined), the inhibition is reported as 3.1%. `O=C1c2cccnc2C(=O)N1Cc1ccc(F)cc1S(=O)(=O)N1CCC(Cc2ccccc2)CC1` was tested, and the inhibition was 0%. For `COc1ccc(CNC(=O)C2CCCN(c3ncnc4onc(C)c34)C2)cc1` (centres undefined), the inhibition was 4.6%. `O=C(CCn1c(=O)c2ccccc2n(Cc2cc(=O)n3ccccc3n2)c1=O)NCc1ccco1` gave an inhibition of 15%. `O=C(CSc1nc2nccnc2c(=O)n1Cc1cccs1)NCCc1ccccc1` was tested, and the inhibition was 6%. Compound `Cc1ccc(Cl)cc1NC(=O)C(Cc1ccccc1)NS(=O)(=O)c1cccc2nsnc12` (centres undefined) has an inhibition of 3.2%. `COc1ccc(CCNC(=O)CN(CCc2ccccc2)S(=O)(=O)c2ccccc2)cc1OC` was tested, and the inhibition was 15.2%. In the case of `COc1ccc(Cc2cccc(CNC(=O)C3CCCN(c4ncnc5onc(-c6ccc(F)cc6)c45)C3)c2)cc1` (centres undefined), the inhibition is reported as 39%. Work on `CCc1ccc(CNC(=O)C2CCCN(c3ncnc4onc(-c5ccc(F)cc5)c34)C2)cc1` (centres undefined) yielded an inhibition of 7%. Work on `CCCN(CCC)CCNC(=O)C(Cc1ccccc1)NS(=O)(=O)c1cccc2nsnc12` (centres undefined) yielded an inhibition of 34%. `O=C(C(Cc1ccccc1)NS(=O)(=O)c1ccc2nsnc2c1)N1CCC2(CC1)OCCO2` (centres undefined) gave an inhibition of 6%. `NS(=O)(=O)c1ccc(CCNC(=O)C(NS(=O)(=O)c2cccc3nsnc23)c2ccccc2)cc1` (centres undefined) was tested, and the inhibition was 6%. `CC(NC(=O)C(Cc1ccccc1)NS(=O)(=O)c1cccc2nsnc12)c1ccccc1` (centres undefined) showed an inhibition of 2%.
